From ChEMBL document CHEMBL5724801, “EUbOPEN Chemogenomics Library - Multiplex” (2024)
“And” between values parts separate entries of the source, which are not always exact repeats. Equal entries are not always repeated.

System: HEK-293T
Test: Multiplex assay against HEK293T
Format: toxicity, cell-based
Conditions: human
Summary of the method: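 Per cents of healthy-nucleus cells form the tubulin, mitochondrial-mass and membrane-permeability phenotype values. Live cells were stained at seeding with Hoechst33342, BioTracker Green Microtubule Cytoskeleton Dye, MitoTracker Red and Annexin V Alexa Fluor 680. After compound addition they were imaged on a CQ1 microscope at 37°C and 5% CO2, and CellPathfinder machine-learning gating split them into Hoechst high-intensity objects or normal cells, normal cells into healthy, pyknosed or fragmented nuclei, and pyknosed cells into mitotic or apoptotic.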

[1] = 12 h, 1 µM, compound concentration 1 uM
[2] = 12 h, 10 µM, compound concentration 10 uM
[3] = 24 h, 1 µM, compound concentration 1 uM
[4] = 24 h, 10 µM, compound concentration 10 uM
[5] = 48 h, 1 µM, compound concentration 1 uM
[6] = 48 h, 10 µM, compound concentration 10 uM

With `CN1CC[C@@]23CCCC[C@@H]2[C@@H]1Cc1ccc(O)cc13.O=C(O)C(O)C(O)C(=O)O` the “Population Apoptotic (%)” value [1] was 5.07% and 6.25%, the “Population Fragmented Nuclei (%)” value [1] was 0% and 2.38% and the “Population Healthy Nuclei (%)” value [1] was 61.34% and 21.43%. For the same compound, the “Population Hoechst High Intensity Objects (%)” value [1] was 0.28% and 0.59%, the “Population Membrane Permeable-Phenotype (%)” value [1] was 0% and the “Population Mitochondria Different-Phenotype (%)” value [1] was 31.51% and 13.89%. The “Population Mitotic Cells (%)” value [1] was 94.93% and 93.75%, the “Population Normal (%)” value [1] was 99.72% and 99.41% and the “Population Pyknosed Nuclei (%)” value [1] was 38.66% and 76.19%. The “Total Cell Count” value [1] was 358 and 169, the “Population Apoptotic (%)” value [2] was 7.34% and 9.57% and the “Population Fragmented Nuclei (%)” value [2] was 0.33% and 1.28%. For the same compound, the “Population Healthy Nuclei (%)” value [2] was 63.93% and 25%, the “Population Hoechst High Intensity Objects (%)” value [2] was 0% and the “Population Membrane Permeable-Phenotype (%)” value [2] was 0% and 2.56%. For the same compound, the “Population Mitochondria Different-Phenotype (%)” value [2] was 30.77%, the “Population Mitotic Cells (%)” value [2] was 92.66% and 90.43% and the “Population Normal (%)” value [2] was 100%. The “Population Pyknosed Nuclei (%)” value [2] was 35.74% and 73.72%, the “Total Cell Count” value [2] was 305 and 156 and the “Population Apoptotic (%)” value [3] was 13.27% and 11.22%. The “Population Fragmented Nuclei (%)” value [3] was 1.37% and 2.04%, the “Population Healthy Nuclei (%)” value [3] was 83.74% and 47.96% and the “Population Hoechst High Intensity Objects (%)” value [3] was 0.15% and 0.51%. The “Population Membrane Permeable-Phenotype (%)” value [3] was 1.27% and 3.19%, the “Population Mitochondria Different-Phenotype (%)” value [3] was 9.98% and 11.7% and the “Population Mitotic Cells (%)” value [3] was 86.73% and 88.78%. The “Population Normal (%)” value [3] was 99.85% and 99.49%, the “Population Tubulin-Different-Phenotype (%)” value [3] was 6.17% and 3.19% and the “Population Apoptotic (%)” value [4] was 10.81% and 11.46%. The “Population Fragmented Nuclei (%)” value [4] was 0.62% and 0.67%, the “Population Healthy Nuclei (%)” value [4] was 76.45% and 35.33% and the “Population Hoechst High Intensity Objects (%)” value [4] was 0%. For the same compound, the “Population Membrane Permeable-Phenotype (%)” value [4] was 0.54% and 0%, the “Population Mitochondria Different-Phenotype (%)” value [4] was 20.54% and 11.32% and the “Population Mitotic Cells (%)” value [4] was 89.19% and 88.54%. The “Population Normal (%)” value [4] was 100%, the “Population Pyknosed Nuclei (%)” value [4] was 22.93% and 64% and the “Population Tubulin-Different-Phenotype (%)” value [4] was 12.16% and 9.43%. For the same compound, the “Population Fragmented Nuclei (%)” value [5] was 4.07% and 2.37%, the “Population Healthy Nuclei (%)” value [5] was 87.05% and 78.04% and the “Population Hoechst High Intensity Objects (%)” value [5] was 0%. For the same compound, the “Population Membrane Permeable-Phenotype (%)” value [5] was 3.59% and 4.18%, the “Population Mitochondria Different-Phenotype (%)” value [5] was 11.36% and 7.6% and the “Population Mitotic Cells (%)” value [5] was 97.89% and 83.33%. For the same compound, the “Population Normal (%)” value [5] was 100%, the “Population Pyknosed Nuclei (%)” value [5] was 8.89% and 19.58% and the “Population Fragmented Nuclei (%)” value [6] was 2.47% and 1.7%. For the same compound, the “Population Healthy Nuclei (%)” value [6] was 87.64% and 68.94%, the “Population Hoechst High Intensity Objects (%)” value [6] was 0% and the “Population Membrane Permeable-Phenotype (%)” value [6] was 5.64% and 3.09%. For the same compound, the “Population Mitochondria Different-Phenotype (%)” value [6] was 15.29% and 22.84%, the “Population Mitotic Cells (%)” value [6] was 95.19% and 81.16% and the “Population Normal (%)” value [6] was 100%. The “Population Pyknosed Nuclei (%)” value [6] was 9.89% and 29.36%.
